Measurements published in publication PMC8559613 (Journal of biomolecular screening, 2016).

Key:
KLE cells [1] = assay: Annexin V-FITC/PI apoptosis assay in KLE cells; assay type: cell-based, human; details: for pro-apoptotic effect (early apoptotic cell population relative to untreated cells): 50 μM, without α-NF, 24, 48 and 72 h; for concentration dependence of pro-apoptotic effect: 10, 50 and 100 μM, without α-NF, 72 h
Outline: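 KLE cells grown in DMEM/F-12 (1:1) with 10% FBS were seeded in 6-well plates and used on day 7 post-seeding. Prodrug was given without α-NF at 50 μM for 24, 48 or 72 h, or at 10, 50 or 100 μM for 72 h. Controls received no prodrug. Cells were double-stained with Annexin V-FITC/PI and run on flow cytometry. % early apoptotic cells was compared with untreated controls by one-way ANOVA with Dunnett post test. Triplicate or quadruplicate.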

KLE cells [2] = assay type: cell-based
KLE cells [3] = assay: Cell cycle analysis; assay type: cell-based, human; details: 72 h; for % of cells in >4N / % of cells in G0/G1 / % of cells in G2/M / % of cells in S / % of cells in Sub-G1: mean ± SD; for cell cycle effects in CYP1B1-inhibited KLE cells / cell cycle effect in KLE cells compared to untreated cells: 10 and 100 μM
Outline: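 KLE cells, day 7 post-seeding, exposed to 10 or 100 μM prodrug with or without 10 μM α-NF for 72 h; untreated cells received no prodrug. Cells harvested, fixed in 70% (v/v) ethanol at −20°C overnight, then stained with PI/RNase buffer for 30 min at room temperature. DNA content read by flow cytometry. Run in triplicate or quadruplicate.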

[4] = Resazurin cytotoxicity assay in HepaRG cells; assay type: cell-based; details: human
Outline: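 HepaRG cells grown 2 weeks in Growth medium, then 2 weeks in Differentiation medium, then seeded at 5,000 cells/well. Prodrug given at 0–100 μM with medium changed daily for 69 h. Resazurin (0.01% w/v) added for a further 3 h (72 h total). Fluorescence read at ex 565/em 595 nm. IC50 from variable-slope dose-response fit. Controls: 0.1% DMSO vehicle and 2% Triton X-100.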

[5] = after the 14th daily oral administration of 6 mg/kg, vervet monkeys; cited from earlier work
[6] = Resazurin cytotoxicity assay in wild-type HEK293T cells; assay type: cell-based; details: human
Outline: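 Untransfected HEK293T cells in DMEM with 10% FBS, seeded at 5,000 cells/well and held 24 h. Prodrug given at 0–100 μM with medium changed daily for 69 h. Resazurin (0.01% w/v) added for a further 3 h (72 h total). Fluorescence read at ex 565/em 595 nm. IC50 from variable-slope dose-response fit. Controls: 0.1% DMSO vehicle and 2% Triton X-100.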

[7] = Resazurin cytotoxicity assay in CYP1B1-transfected HEK293T cells; assay type: cell-based; details: human, HEK293T cells transfected with CYP1B1
CYP1B1 = assay: EROD activity assay in KLE cells; assay type: cell-based; details: human, probe 7-ER (0.8 μM)
[8] = 100 μM prodrug, with 10 μM α-NF

Structure (SMILES)	pro-apoptotic effect (early apoptotic cell population relative to untreated cells) (KLE cells [1])	concentration dependence of pro-apoptotic effect (KLE cells [1])	% of cells in >4N (KLE cells [3]; 10 μM prodrug, with 10 μM α-NF)	% of cells in G0/G1 (KLE cells [3]; 10 μM prodrug, with 10 μM α-NF)	% of cells in G2/M (KLE cells [3]; 10 μM prodrug, with 10 μM α-NF)	% of cells in S (KLE cells [3]; 10 μM prodrug, with 10 μM α-NF)	% of cells in Sub-G1 (KLE cells [3]; 10 μM prodrug, with 10 μM α-NF)	% of cells in >4N (KLE cells [3]; 10 μM prodrug, without α-NF)	% of cells in G0/G1 (KLE cells [3]; 10 μM prodrug, without α-NF)	% of cells in G2/M (KLE cells [3]; 10 μM prodrug, without α-NF)	% of cells in S (KLE cells [3]; 10 μM prodrug, without α-NF)	% of cells in Sub-G1 (KLE cells [3]; 10 μM prodrug, without α-NF)	% of cells in >4N (KLE cells [3]; [8])	% of cells in G0/G1 (KLE cells [3]; [8])	% of cells in G2/M (KLE cells [3]; [8])	% of cells in S (KLE cells [3]; [8])	% of cells in Sub-G1 (KLE cells [3]; [8])	% of cells in >4N (KLE cells [3]; 100 μM prodrug, without α-NF)	% of cells in G0/G1 (KLE cells [3]; 100 μM prodrug, without α-NF)	% of cells in G2/M (KLE cells [3]; 100 μM prodrug, without α-NF)	further results
CON=C(N)c1ccc(-c2ccc(-c3ccc(C(N)=NOC)cc3)o2)cc1 [DB289, 2,5-bis[4-amidinophenyl]furan-bis-O-methylamidoxime]	significant increase in the early apoptotic cell population	concentration-dependent pro-apoptotic effects	5.3 ± 1.0%	39.5 ± 0.6%	39.3 ± 2.9%	9.8 ± 1.4%	5.4 ± 0.0%	1.7 ± 0.6%	40.0 ± 1.7%	45.0 ± 5.2%	5.3 ± 1.1 %	5.1 ± 1.4%	3.6 ± 0.4%	43.2 ± 3.4%	42.4 ± 2.6%	6.1 ± 1.1%	4.7 ± 1.0%	4.5 ± 1.3%	43.2 ± 0.8 %	39.5 ± 0.2%	viability of KLE cells (KLE cells [2]; 50 μM prodrug, KLE cells without α-NF, normalized to vehicle control): 21%; % of cells in S (KLE cells [3]; 100 μM prodrug, without α-NF): 8.3 ± 1.0 %; % of cells in Sub-G1 (KLE cells [3]; 100 μM prodrug, without α-NF): 4.5 ± 0.7%; cell cycle effects in CYP1B1-inhibited KLE cells (KLE cells [3]; with 10 μM α-NF): absent; cell cycle effect in KLE cells compared to untreated cells (KLE cells [3]; without α-NF): concentration-dependent G0/G1 cell cycle arrest
CONC(=N)c1ccc(-c2ccc(-c3ccc(C(=N)NOC)cn3)o2)cc1 [DB844, N-methoxy-6-{5-[4-(N-methoxyamidino)phenyl]-furan-2-yl}-nicotinamidine]	significant increase in the early apoptotic cell population	concentration-dependent pro-apoptotic effects	4.9 ± 0.9%	41.1 ± 1.5%	40.7 ± 2.9%	7.9 ± 1.5%	4.1 ± 1.1%	6.3 ± 1.9%	38.7 ± 2.1%	47.3 ± 0.5%	8.0 ± 1.4 %	4.6 ± 0.8%	3.4 ± 0.6%	43.3 ± 0.4%	41.8 ± 1.1%	5.6 ± 0.7%	4.3 ± 0.9%	3.7 ± 0.9%	43.9 ± 1.2 %	40.6 ± 1.3%	IC50 at 72 h [4]: 76.3 ± 1.6 µM; average maximal plasma concentration [5]: 0.43 µM; % of cells in S (KLE cells [3]; 100 μM prodrug, without α-NF): 6.6 ± 1.1 %; % of cells in Sub-G1 (KLE cells [3]; 100 μM prodrug, without α-NF): 5.3 ± 1.5%; cell cycle effects in CYP1B1-inhibited KLE cells (KLE cells [3]; with 10 μM α-NF): absent; cell cycle effect in KLE cells compared to untreated cells (KLE cells [3]; without α-NF): concentration-dependent G0/G1 cell cycle arrest; IC50 at 72 h [6]: 37.9 ± 0.9 µM; IC50 at 72 h [7]: 38.8 ± 0.9 µM
O=c1cc(-c2ccccc2)oc2c1ccc1ccccc12 [α-NF, α-naphthoflavone]	–	–	–	–	–	–	–	–	–	–	–	–	–	–	–	–	–	–	–	–	cytotoxic effect on KLE cells (KLE cells [2]; α-NF up to 15 μM): did not show any cytotoxic effect; inhibition at 24 h, 1 μM (CYP1B1): 81%
